Measurements: ChEMBL document CHEMBL4118244, “Design, synthesis and biological evaluation of benzofuran appended benzothiazepine derivatives as inhibitors of butyrylcholinesterase and antimicrobial agents” (Bioorg Med Chem, 2018)
Values after ≈ are worked out from the molar mass of the structure shown. Active and inactive are the calls of the source. The rule behind the calls is not given here.

Tests used:
[1] = target: Acetylcholinesterase (Electrophorus electricus) (UniProt O42275); assay: Inhibition of electric eel AChE using acetylthiocholine iodide as substrate pretreated for 15 mins followed by substrate addition measured for 6 mins by Ellman's method
Procedure, shortened: (§1)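 Ellman spectrophotometric assay in 0.1 M phosphate buffer pH 8.0 with DTNB, 25 °C. AChE (electric eel, Type V-S) or BChE was preincubated 15 min with compound before adding acetylthiocholine iodide or butyrylthiocholine iodide, respectively. Absorbance change at 412 nm was read for 6 min. Five concentrations were tested in triplicate, corrected by a nonenzymatic blank, with a no-inhibitor reference.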

Cholinesterase = Cholinesterase (Equus caballus, UniProt P81908); assay: Inhibition of equine serum BChE using butyrylthiocholine iodide as substrate pretreated for 15 mins followed by substrate addition measured for 6 mins by Ellman's method; settings: read-out: IC50; procedure, shortened: as §1
Shigella dysenteriae [2] = assay: Antibacterial activity against Shigella dysenteriae PTCC 1188; type: functional
[3] = test system: Staphylococcus epidermidis; assay: Antibacterial activity against Staphylococcus epidermidis ATCC 12228; type: functional
Bacillus spizizenii [4] = assay: Antibacterial activity against Bacillus subtilis ATCC 6633; type: functional
Staphylococcus aureus [5] = assay: Antibacterial activity against Staphylococcus aureus ATCC 29737; type: functional
Salmonella paratyphi [6] = assay: Antibacterial activity against Salmonella paratyphi A serotype ATCC 5702 assessed as diameter of inhibition zone at 200 ug per disc after 24 hrs by agar disc diffusion method; type: functional, Salmonella enterica subsp. enterica serovar Paratyphi A; settings: for zone of inhibition at 200 µg/disc: Salmonella enterica, ATCC 5702, 24 h, read-out: DIZ
Procedure, shortened: (§2)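 Agar disc diffusion. Compounds at 20 mg mL⁻¹ in DMSO, filter-sterilised. 100 µL of 10⁸ CFU mL⁻¹ bacteria spread on nutrient agar. 6 mm discs carried 10 µl (200 µg per disc), with DMSO discs as negative control. Incubation 24 h at 37 °C. Read-out is inhibition zone diameter, mean of 3 repeats (±1 mm).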

Aspergillus brasiliensis [7] = assay: Antifungal activity against Aspergillus brasiliensis PTCC 5011 assessed as diameter of inhibition zone at 200 ug per disc after 72 hrs by agar disc diffusion method; type: functional; settings: PTCC 5011, 72 h, read-out: DIZ
Procedure, shortened: (§3)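 Agar disc diffusion against mold. Compounds at 20 mg mL⁻¹ in DMSO, filter-sterilised. 6 mm discs carried 10 µl (200 µg per disc), with DMSO discs as negative control. Incubation 72 h at 30 °C. Read-out is growth inhibition zone diameter, mean of 3 repeats (±1 mm).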

[8] = test system: Staphylococcus epidermidis; assay: Antibacterial activity against Staphylococcus epidermidis ATCC 12228 assessed as diameter of inhibition zone at 200 ug per disc after 24 hrs by agar disc diffusion method; type: functional; settings: for zone of inhibition at 200 µg/disc: ATCC 12228, 24 h, read-out: DIZ; procedure, shortened: as §2
Aspergillus niger [9] = assay: Antifungal activity against Aspergillus niger ATCC 16404 assessed as diameter of inhibition zone at 200 ug per disc after 72 hrs by agar disc diffusion method; type: functional; settings: ATCC 16404, 72 h, read-out: DIZ; procedure, shortened: as §3
Klebsiella pneumoniae [10] = assay: Antibacterial activity against Klebsiella pneumoniae ATCC 10031 assessed as diameter of inhibition zone at 200 ug per disc after 24 hrs by agar disc diffusion method; type: functional; settings: for zone of inhibition at 200 µg/disc: ATCC 10031, 24 h, read-out: DIZ; procedure, shortened: as §2
Pseudomonas aeruginosa [11] = assay: Antibacterial activity against Pseudomonas aeruginosa ATCC 27853 assessed as diameter of inhibition zone at 200 ug per disc after 24 hrs by agar disc diffusion method; type: functional; settings: ATCC 27853, 24 h, read-out: DIZ; procedure, shortened: as §2
Salmonella paratyphi [12] = assay: Antibacterial activity against Salmonella paratyphi A serotype ATCC 5702; type: functional
Pseudomonas aeruginosa [13] = assay: Antibacterial activity against Pseudomonas aeruginosa ATCC 27853; type: functional
Escherichia coli [14] = assay: Antibacterial activity against Escherichia coli ATCC 10536; type: functional
Escherichia coli [15] = assay: Antibacterial activity against Escherichia coli ATCC 10536 assessed as diameter of inhibition zone at 200 ug per disc after 24 hrs by agar disc diffusion method; type: functional; settings: ATCC 10536, 24 h, read-out: DIZ; procedure, shortened: as §2
Bacillus spizizenii [16] = assay: Antibacterial activity against Bacillus subtilis ATCC 6633 assessed as diameter of inhibition zone at 200 ug per disc after 24 hrs by agar disc diffusion method; type: functional; settings: for zone of inhibition at 200 µg/disc: ATCC 6633, 24 h, read-out: DIZ; procedure, shortened: as §2
Aspergillus niger [17] = assay: Antifungal activity against Aspergillus niger ATCC 16404; type: functional
Klebsiella pneumoniae [18] = assay: Antibacterial activity against Klebsiella pneumoniae ATCC 10031; type: functional
Proteus vulgaris [19] = assay: Antibacterial activity against Proteus vulgaris PTCC 1182 assessed as diameter of inhibition zone at 200 ug per disc after 24 hrs by agar disc diffusion method; type: functional; settings: for zone of inhibition at 200 µg/disc: PTCC 1182, 24 h, read-out: DIZ; procedure, shortened: as §2
Staphylococcus aureus [20] = assay: Antibacterial activity against Staphylococcus aureus ATCC 29737 assessed as diameter of inhibition zone at 200 ug per disc after 24 hrs by agar disc diffusion method; type: functional; settings: ATCC 29737, 24 h, read-out: DIZ; procedure, shortened: as §2
Shigella dysenteriae [21] = assay: Antibacterial activity against Shigella dysenteriae PTCC 1188 assessed as diameter of inhibition zone at 200 ug per disc after 24 hrs by agar disc diffusion method; type: functional; settings: for zone of inhibition at 200 µg/disc: PTCC 1188, 24 h, read-out: DIZ; procedure, shortened: as §2
Candida albicans [22] = assay: Antifungal activity against Candida albicans ATCC 10231; type: functional
Candida albicans [23] = assay: Antifungal activity against Candida albicans ATCC 10231 assessed as diameter of inhibition zone at 200 ug per disc after 48 hrs by agar disc diffusion method; type: functional; settings: ATCC 10231, 48 h, read-out: DIZ
Procedure, shortened: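 Yeast tested by agar disc diffusion. Compounds at 20 mg mL⁻¹ in DMSO, filter-sterilised. 6 mm discs carried 10 µl (200 µg per disc), with DMSO discs as negative control. Incubation 48 h at 30 °C. Zone diameter was averaged over 3 repeats (±1 mm).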

Aspergillus brasiliensis [24] = assay: Antifungal activity against Aspergillus brasiliensis PTCC 5011; type: functional
Proteus vulgaris [25] = assay: Antibacterial activity against Proteus vulgaris PTCC 1182; type: functional
[26] = Salmonella enterica subsp. enterica serovar Paratyphi A

Cholinesterase, sequence (P81908 whole entry): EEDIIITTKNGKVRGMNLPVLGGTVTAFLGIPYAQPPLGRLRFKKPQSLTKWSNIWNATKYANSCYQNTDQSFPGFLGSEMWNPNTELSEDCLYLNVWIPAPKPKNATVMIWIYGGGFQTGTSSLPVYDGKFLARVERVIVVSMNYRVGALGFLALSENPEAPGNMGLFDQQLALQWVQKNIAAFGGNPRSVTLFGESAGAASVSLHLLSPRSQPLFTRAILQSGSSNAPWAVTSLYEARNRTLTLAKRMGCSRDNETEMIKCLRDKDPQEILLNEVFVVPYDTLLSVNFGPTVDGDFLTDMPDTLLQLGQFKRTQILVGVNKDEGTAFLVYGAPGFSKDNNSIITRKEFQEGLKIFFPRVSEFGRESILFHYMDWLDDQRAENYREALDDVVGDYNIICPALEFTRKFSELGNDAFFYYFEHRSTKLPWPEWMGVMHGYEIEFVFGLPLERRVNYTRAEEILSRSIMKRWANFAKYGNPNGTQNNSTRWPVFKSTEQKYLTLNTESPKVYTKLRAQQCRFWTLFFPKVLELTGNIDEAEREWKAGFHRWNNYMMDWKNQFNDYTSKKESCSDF
Acetylcholinesterase (Electrophorus electricus), sequence (O42275 24-633 limits assumed): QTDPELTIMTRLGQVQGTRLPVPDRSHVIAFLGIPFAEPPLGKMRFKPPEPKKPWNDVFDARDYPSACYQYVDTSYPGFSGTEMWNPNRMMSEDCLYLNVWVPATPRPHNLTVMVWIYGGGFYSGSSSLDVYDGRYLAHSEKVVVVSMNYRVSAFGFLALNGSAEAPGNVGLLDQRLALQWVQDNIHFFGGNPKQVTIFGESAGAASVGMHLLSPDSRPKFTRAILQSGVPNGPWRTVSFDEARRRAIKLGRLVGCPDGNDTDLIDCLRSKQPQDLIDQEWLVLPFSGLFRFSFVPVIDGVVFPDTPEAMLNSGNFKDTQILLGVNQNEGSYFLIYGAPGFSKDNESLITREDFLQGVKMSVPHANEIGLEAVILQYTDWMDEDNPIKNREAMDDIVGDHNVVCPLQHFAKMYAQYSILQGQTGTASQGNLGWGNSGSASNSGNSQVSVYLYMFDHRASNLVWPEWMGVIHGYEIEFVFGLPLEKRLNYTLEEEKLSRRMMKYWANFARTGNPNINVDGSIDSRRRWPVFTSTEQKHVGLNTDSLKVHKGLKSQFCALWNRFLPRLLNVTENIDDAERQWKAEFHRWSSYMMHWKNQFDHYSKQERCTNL

## COc1ccc(C2CC(c3cc4cc(Br)ccc4o3)=Nc3ccccc3S2)cc1 (stereo unspecified)
[1]
  inhibition: inactive
Cholinesterase
  IC50: 1 µM

## Brc1ccc2oc(C3=Nc4ccccc4SC(c4ccccc4)C3)cc2c1 (stereo unspecified)
[1]
  inhibition: inactive
Cholinesterase
  IC50: 8.5 µM

## O=[N+]([O-])c1ccc2oc(C3=Nc4ccccc4SC(c4ccccc4F)C3)cc2c1 (stereo unspecified)
Shigella dysenteriae [2]
  MIC: inactive
[3]
  MIC: 5 µg/mL (≈ 11.9 µM)
Bacillus spizizenii [4]
  MIC: inactive
Staphylococcus aureus [5]
  MIC: 2.5 µg/mL (≈ 5.97 µM)
Salmonella paratyphi [6]
  zone of inhibition at 200 µg/disc: < 6 mm
Aspergillus brasiliensis [7]
  zone of inhibition at 200 µg/disc: < 6 mm
[8]
  zone of inhibition at 200 µg/disc: 10 mm
Aspergillus niger [9]
  zone of inhibition at 200 µg/disc: < 6 mm
Klebsiella pneumoniae [10]
  zone of inhibition at 200 µg/disc: < 6 mm
Pseudomonas aeruginosa [11]
  zone of inhibition at 200 µg/disc: < 6 mm
Salmonella paratyphi [12]; [26]
  MIC: inactive
Pseudomonas aeruginosa [13]
  MIC: inactive
Escherichia coli [14]
  MIC: 50 µg/mL (≈ 119 µM)
Escherichia coli [15]
  zone of inhibition at 200 µg/disc: 12 mm
Bacillus spizizenii [16]
  zone of inhibition at 200 µg/disc: < 6 mm
Aspergillus niger [17]
  MIC: inactive
Klebsiella pneumoniae [18]
  MIC: inactive
Proteus vulgaris [19]
  zone of inhibition at 200 µg/disc: 23 mm
Staphylococcus aureus [20]
  zone of inhibition at 200 µg/disc: 17 mm
Shigella dysenteriae [21]
  zone of inhibition at 200 µg/disc: < 6 mm
Candida albicans [22]
  MIC: 0.125 µg/mL (≈ 0.299 µM)
[1]
  inhibition: inactive
Candida albicans [23]
  zone of inhibition at 200 µg/disc: 19 mm
Cholinesterase
  IC50: 22 µM
Aspergillus brasiliensis [24]
  MIC: inactive
Proteus vulgaris [25]
  MIC: 0.125 µg/mL (≈ 0.299 µM)

## O=[N+]([O-])c1ccc2oc(C3=Nc4ccccc4SC(c4c[nH]c5ccccc45)C3)cc2c1 (stereo unspecified)
[1]
  inhibition: inactive
Cholinesterase
  IC50: 72 µM

## COc1cccc2cc(C3=Nc4ccccc4SC(c4ccc(O)cc4)C3)oc12 (stereo unspecified)
[1]
  inhibition: inactive
Cholinesterase
  IC50: 4.1 µM

## Fc1ccccc1C1CC(c2cc3cc(Br)ccc3o2)=Nc2ccccc2S1 (stereo unspecified)
Shigella dysenteriae [2]
  MIC: inactive
[3]
  MIC: 5 µg/mL (≈ 11.1 µM)
Bacillus spizizenii [4]
  MIC: inactive
Staphylococcus aureus [5]
  MIC: 5 µg/mL (≈ 11.1 µM)
Salmonella paratyphi [6]
  zone of inhibition at 200 µg/disc: 11 mm
Aspergillus brasiliensis [7]
  zone of inhibition at 200 µg/disc: < 6 mm
[8]
  zone of inhibition at 200 µg/disc: 9 mm
Aspergillus niger [9]
  zone of inhibition at 200 µg/disc: < 6 mm
Klebsiella pneumoniae [10]
  zone of inhibition at 200 µg/disc: < 6 mm
Pseudomonas aeruginosa [11]
  zone of inhibition at 200 µg/disc: 15 mm
Salmonella paratyphi [12]; Salmonella enterica
  MIC: 50 µg/mL (≈ 111 µM)
Pseudomonas aeruginosa [13]
  MIC: 50 µg/mL (≈ 111 µM)
Escherichia coli [14]
  MIC: inactive
Escherichia coli [15]
  zone of inhibition at 200 µg/disc: < 6 mm
Bacillus spizizenii [16]
  zone of inhibition at 200 µg/disc: < 6 mm
Aspergillus niger [17]
  MIC: inactive
Klebsiella pneumoniae [18]
  MIC: inactive
Proteus vulgaris [19]
  zone of inhibition at 200 µg/disc: < 6 mm
Staphylococcus aureus [20]
  zone of inhibition at 200 µg/disc: 10 mm
Shigella dysenteriae [21]
  zone of inhibition at 200 µg/disc: < 6 mm
Candida albicans [22]
  MIC: 25 µg/mL (≈ 55.3 µM)
[1]
  inhibition: inactive
Candida albicans [23]
  zone of inhibition at 200 µg/disc: 13 mm
Cholinesterase
  IC50: 13.7 µM
Aspergillus brasiliensis [24]
  MIC: inactive
Proteus vulgaris [25]
  MIC: inactive

## Brc1ccc2oc(C3=Nc4ccccc4SC(c4c[nH]c5ccccc45)C3)cc2c1 (stereo unspecified)
[1]
  inhibition: inactive
Cholinesterase
  IC50: 28 µM

## c1ccc2c(c1)N=C(c1cc3ccccc3o1)CC(c1c[nH]c3ccccc13)S2 (stereo unspecified)
[1]
  inhibition: inactive
Cholinesterase
  IC50: 60 µM

## Oc1ccc(C2CC(c3cc4ccccc4o3)=Nc3ccccc3S2)cc1 (stereo unspecified)
[1]
  inhibition: inactive
Cholinesterase
  IC50: 14 µM

## COc1cccc(C2CC(c3cc4cc(Br)ccc4o3)=Nc3ccccc3S2)c1 (stereo unspecified)
[1]
  inhibition: inactive
Cholinesterase
  IC50: 1 µM

## GENTAMICIN
Salmonella paratyphi [6]; [26]
  inhibition zone (IZ): 21 mm
[8]
  inhibition zone (IZ): 35 mm
Klebsiella pneumoniae [10]
  inhibition zone (IZ): 22 mm
Pseudomonas aeruginosa [13]
  MIC: inactive
Bacillus spizizenii [16]
  inhibition zone (IZ): 21 mm
Klebsiella pneumoniae [18]
  MIC: 0.25 µg/mL
Proteus vulgaris [19]
  inhibition zone (IZ): 23 mm
Shigella dysenteriae [21]
  inhibition zone (IZ): 18 mm
